Rows were chosen to be rich in hits. Some 0.6% of all compounds tested hit in one or more screens of this group.
PMI activator: activators of human phosphomannose isomerase; P34949; purified human PMI, coupled resazurin fluorescence, 20 min; hits give high values; 1 = vehicle control, 0 substrate-free wells; activation factor at 20 µM; actives 0.005% (n = 190,000); AID 1214;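 active = activation factor of 2 or more at 20 µM, relative to plate controls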
TNAP inh hi DEA: blocks human TNAP under high phosphate acceptor concentration; P05186; purified TNAP, CDP-star luminescence, 1 M DEA; inhibition, % at 20 µM; actives 0.03% (n = 200,000); AID 1135;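 active = over 50% inhibition of tissue-nonspecific alkaline phosphatase at 20 µM in the single-dose screen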
Target sequence (P05186 whole entry, looked up): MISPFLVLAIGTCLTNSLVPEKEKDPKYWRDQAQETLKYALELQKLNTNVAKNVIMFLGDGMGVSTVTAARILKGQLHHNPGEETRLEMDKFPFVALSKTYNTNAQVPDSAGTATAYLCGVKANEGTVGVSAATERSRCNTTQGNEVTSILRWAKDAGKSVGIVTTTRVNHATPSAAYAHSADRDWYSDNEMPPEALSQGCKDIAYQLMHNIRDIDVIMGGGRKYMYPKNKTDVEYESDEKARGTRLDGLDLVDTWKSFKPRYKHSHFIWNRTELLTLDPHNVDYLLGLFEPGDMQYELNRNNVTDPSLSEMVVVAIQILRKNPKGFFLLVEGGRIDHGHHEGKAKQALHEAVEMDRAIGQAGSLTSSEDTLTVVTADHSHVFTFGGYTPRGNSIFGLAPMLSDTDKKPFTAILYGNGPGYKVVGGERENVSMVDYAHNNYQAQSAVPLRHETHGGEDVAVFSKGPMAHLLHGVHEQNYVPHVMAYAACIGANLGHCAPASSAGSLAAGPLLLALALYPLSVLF
TNAP inh noacc: blocks human TNAP activity with no phosphate acceptor present. purified TNAP, CDP-star luminescence, 30 min. inhibition, % at 20 µM. actives 0.26% (n = 200,000);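 active = tissue-nonspecific alkaline phosphatase inhibition above about 50% at 20 µM in the single-dose screen, limit read from the data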
PMI act satM6P: increases human PMI activity with near-saturating mannose 6-phosphate; P34949; coupled PMI enzyme assay, resazurin fluorescence, 20 min; hits give high values; 1 = untreated enzyme, 0 = substrate-free blank; activation factor at 20 µM; actives 0.34% (n = 190,000); AID 1216;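 active = activation factor of 2 or more at 20 µM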
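Material: human phosphomannose isomerase with PGI, G6PDH, diaphorase coupling enzymes; amount: PMI at 15 ng/mL final; also added: Mannose-6-phosphate 1.0 mM (near-saturating) plus 0.22 mM NADP+; incubation: enzyme reaction with compound 20 min at room temperature; signal: resorufin fluorescence (Ex 544/Em 590 nm) from resazurin via diaphorase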
TNAP act hiacc: increases human TNAP activity under high phosphate acceptor concentration | purified TNAP, CDP-star luminescence, 1 M DEA, 30 min; hits give high values; 0 = EDTA background, 1 = DMSO-only activity | activation factor at 20 µM | 200,000 tested, under 10 active | AID 1136;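 active = activation factor at least 2 at 20 µM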
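Measured by: Luminescent substrate turnover signal | Test system: Human TNAP | Input: TNAP 1/800 final | Dosing: 20 µM single point | Schedule: 30 min, room temperature | Controls: EDTA wells as negative control, DMSO wells as positive control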
Of the large screens only hits and unclear results are named; the others gave an inactive call.

Cc1nn(-c2ccccc2)c(C)c1/C=N/NC(=O)c1cc(-c2cccs2)[nH]n1	TNAP inh noacc 83.5
CC/C(=N/Nc1ccccc1)c1cnnc(-c2ccccc2)n1	PMI act satM6P 2.9
C/C(=N\Nc1ccc(Cl)cc1)c1ccccn1	PMI act satM6P 2.1
CC1Nc2nc(N(C)C)[nH]c(=O)c2NC1C (configuration not stated)	PMI act satM6P 2.7
CN(C)CCCNC(=S)NCCNc1nc2cc3c(cc2cc1C#N)OCO3	none
c1ccc(-c2nc(-c3cccnc3)n[nH]2)cc1	none
O=C(N/N=C/c1ccccc1O)C(=O)Nc1ccccn1	none
C/C(=N\Nc1ccc(F)cc1F)c1ccc(F)cc1	PMI act satM6P 2.4
C=CCSc1n[nH]c(-c2ccccc2)n1	TNAP inh noacc 76
CC1CN(C(=O)COC(=O)c2ccc(Cl)nc2)CC(C)O1 (configuration not stated)	none
Oc1ccc(/C(Cc2ccc3ccccc3n2)=N\Nc2ccccc2)c(O)c1	PMI act satM6P 2.3
CN1c2ccsc2/C(=N/Nc2ccccc2)CS1(=O)=O	PMI act satM6P 2.1
Cc1ccc(N2CC(C(=O)Nc3nnc(SCC(=O)Nc4nc(C)cs4)s3)CC2=O)cc1 (configuration not stated)	none
CC1CCCCC1NCc1cccc([N+](=O)[O-])c1 (configuration not stated)	none
Cc1ccc(NC(=O)CCC(=O)N/N=C/c2cc([N+](=O)[O-])ccc2O)cc1	none
CC(=O)Nc1cc(-c2ccc(F)cc2)[nH]n1	TNAP inh noacc 91
CCOC(=O)c1cn(CC(=O)Nc2ccc(OC)cc2OC)nn1	none
O=C(c1cc2ccccc2o1)N1CCC(N2CCC(C(=O)N3CCCC3)CC2)CC1	none
O=C(CN1CCN(CC(=O)Nc2ccccc2Cl)CC1)Nc1ccc2c(c1)OCCO2	PMI act satM6P 2
CCOC(=O)C1(C)/C(=N/Nc2ccc(Cl)cc2)C(=O)C(=O)N1c1ccccc1 (configuration not stated)	PMI act satM6P 2.2
O=C(c1ccccc1)N1CCN2C(=O)c3ccccc3C12c1ccc(Cl)cc1 (configuration not stated)	none
Nc1ccc(Nc2ccncc2[N+](=O)[O-])cc1	none
Cc1ccc2c(ccc(=S)n2C)c1	PMI act satM6P 2.7
CCSc1ccccc1C(=O)N1CCN(c2ccc([N+](=O)[O-])cc2)CC1	none
O=Cc1cn[nH]c1-c1ccccc1	TNAP inh noacc 74.9
Cc1ccc(S(=O)(=O)N2CCOCC2)cc1NC(=O)CN1CCC(Cc2ccccc2)CC1	none
CC(O)CC(C(=O)NNc1ccccc1)C(=O)NNc1ccccc1 (configuration not stated)	PMI act satM6P 2.5
COc1ccc(-c2c3c([nH]c(=S)c2C#N)CCC3)cc1	PMI act satM6P 2.1
C/C(=N\Nc1ccc(F)cc1)c1ccncc1	PMI act satM6P 2.5
C=C1c2cc(OC)ccc2NC(=O)N1CC	PMI act satM6P 2
COc1ccc(C(=O)C2CCCN(C(=O)c3n[nH]c4c3CCCC4)C2)cc1OC (configuration not stated)	TNAP inh noacc 59.9
CC1(CCc2ccccc2)NC(=S)N(c2ccccc2)N1 (configuration not stated)	PMI act satM6P 2.8
CCn1c(CSc2nc3ccccc3s2)nnc1SCC(=O)c1ccc(O)c(O)c1	TNAP inh noacc 80
COc1cc2cccc(OC)c(=O)c2c(O)c1OC	none
O=C(Cn1cc([N+](=O)[O-])cn1)Nc1nccs1	none
COc1ccccc1NC(=O)CN(Cc1ccco1)C(=O)c1cc2ccccc2o1	none
CCC1CCCCN1c1nc2c(C=O)c(C)nn2c2ccccc12 (configuration not stated)	none
CN(Cc1cn(C)nc1-c1ccc(Oc2ccccc2)cc1)Cc1cnc2ccccn12	none
CC(=O)/C(=N/Nc1ccccc1)N1CCOCC1	none
Cc1ccc(N2C(=O)[C@@H]3[C@H](C2=O)[C@H]2C=C(C(=O)c4ccccc4)C=CN2[C@@H]3C(=O)c2ccc(Cl)cc2)cc1	PMI act satM6P 2.1
C=CCSc1ncc(-c2ccccc2)cn1	none
C/C(=N\Nc1ccc(F)cc1F)c1ccc(N2CCOCC2)cc1	PMI act satM6P 2.4

Bioassay records: PubChem, Sanford-Burnham Center for Chemical Genomics
